Compound activity from PubChem.
TRPC6 activator – activates the mouse TRPC6 cation channel. HEK293-TRPC6 membrane potential dye fluorescence; active compounds read high. Q61143. B-score at 10 µM. 310,000 compounds, 0.13% hits;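 active means B-score of the integrated fluorescence ratio above library mean plus 3 SD, and starting fluorescence ratio within library mean plus 5 SD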;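 further: higher score means more depolarization so channel activation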
Target sequence (Q61143 whole entry, looked up): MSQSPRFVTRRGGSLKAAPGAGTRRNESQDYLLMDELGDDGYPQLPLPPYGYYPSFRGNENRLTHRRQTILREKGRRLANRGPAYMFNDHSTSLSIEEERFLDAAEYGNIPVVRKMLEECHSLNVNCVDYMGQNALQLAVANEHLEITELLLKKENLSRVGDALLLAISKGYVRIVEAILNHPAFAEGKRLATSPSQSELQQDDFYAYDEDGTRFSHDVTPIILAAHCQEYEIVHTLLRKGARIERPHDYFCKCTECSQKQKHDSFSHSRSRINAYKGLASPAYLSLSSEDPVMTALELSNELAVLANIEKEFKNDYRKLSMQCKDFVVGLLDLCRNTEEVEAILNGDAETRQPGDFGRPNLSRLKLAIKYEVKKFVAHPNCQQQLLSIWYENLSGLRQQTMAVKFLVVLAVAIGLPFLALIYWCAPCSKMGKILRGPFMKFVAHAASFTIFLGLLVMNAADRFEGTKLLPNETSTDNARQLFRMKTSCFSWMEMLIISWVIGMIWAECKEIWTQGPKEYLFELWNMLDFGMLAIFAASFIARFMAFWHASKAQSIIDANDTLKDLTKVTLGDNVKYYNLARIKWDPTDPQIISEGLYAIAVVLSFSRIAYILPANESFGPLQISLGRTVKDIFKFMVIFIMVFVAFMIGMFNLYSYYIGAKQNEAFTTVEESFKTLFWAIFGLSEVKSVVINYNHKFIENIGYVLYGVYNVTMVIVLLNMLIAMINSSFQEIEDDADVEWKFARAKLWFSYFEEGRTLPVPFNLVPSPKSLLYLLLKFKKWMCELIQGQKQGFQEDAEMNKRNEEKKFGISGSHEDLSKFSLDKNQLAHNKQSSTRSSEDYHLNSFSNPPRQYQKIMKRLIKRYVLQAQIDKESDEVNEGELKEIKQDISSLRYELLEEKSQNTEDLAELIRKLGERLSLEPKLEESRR
TRPC4 block – blocks the mouse TRPC4 cation channel; Q9QUQ5; HEK293 TRPC4beta/mu-opioid, DAMGO-evoked Fluo4 calcium flux; active compounds read low; B-score at 10 µM; 300,000 compounds, 0.39% hits;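 active means B-score over 3 SD under the library average, no early fluorescence shift, positive overall ratio signal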
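Test system – stable TRPC4beta/mu-opioid receptor HEK293 cells · Probe or stimulus – DAMGO, a submaximal dose followed by a maximal one · Dosing – one concentration per compound · Signal – Fluo4 calcium fluorescence by kinetic imaging, 5 s 1 Hz baseline · Evaluation – per-well B score of integrated baseline-normalized Fluo4 ratio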
TRPC6 inhibitor – mouse TRPC6 channel inhibition. AID 2553. HEK293-TRPC6, membrane potential dye, ACh-evoked depolarization; active compounds read low. Q61143. 310,000 compounds, 1.1% hits. B-score at 10 µM;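 active means B-score under library mean minus 3 SD, initial fluorescence not abnormally high, positive integrated signal ratio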;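 further: B-score derived from integrated fluorescence ratio over the kinetic read; more negative B-score means stronger inhibition of depolarization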
TRPC4 PAM – allosteric potentiators of mouse TRPC4 channel | Q9QUQ5 | 310,000 compounds, 0.42% hits | B-score at 10 µM | HEK293 TRPC4beta/mu-opioid, DAMGO EC20, Fluo-4 Ca2+ flux; active compounds read high;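 active means B-score of calcium response area above 5 SD of library B-scores, with initial fluorescence ratio within 5 SD of library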
TRPC4 act – TRPC4 (mouse) channel activation. Q9QUQ5. 310,000 compounds, 0.49% hits. B-score at 10 µM. HEK293 TRPC4beta/mu-opioid, Fluo4 calcium fluorescence; active compounds read high;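 active means B-score above 5 SD of library B-scores, and initial fluorescence ratio not above library mean plus 5 SD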;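 further: positive B-score marks a calcium rise read as TRPC4 activation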
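Assay system: HEK293 cells stably co-expressing mouse TRPC4beta and mu-opioid receptor / Timing: Fluo4 dye loading 45 min at room temperature, 110 s recording / Signal: Fluo4 calcium-sensitive dye fluorescence, kinetic, 1 Hz baseline / Read-out: integrated baseline-normalised fluorescence ratio, converted to per-well B score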
TRPC4 spec 2 – second check of whether TRPC6 inhibitors also affect mouse TRPC4. HEK293 TRPC4/MOR, membrane potential dye fluorescence; channel activated by saturating DAMGO dose. inhibition, % at 10 µM. 920 compounds, 42% hits. AID 2776. shares compounds with TRPC6 inhibitor;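 active means compounds whose fluorescence signal differed from control wells by over 3 SD, either direction, in both duplicate plates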
TRPC4 spec – mouse TRPC4 off-target activity of TRPC6 inhibitors; shares compounds with TRPC6 inhibitor; activity change, negative = inhibition, % at 10 µM; HEK293 TRPC4/mu-opioid, membrane potential fluorescence; AID 2777; 920 compounds, 61% hits;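 active means rise or fall in signal beyond 3 SD of buffer-only wells in both replicate plates, either sign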;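 further: integrated kinetic ratio of fluorescence range over baseline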
HEK293 MPD ctr 2-1 – parental HEK293 nonspecific activity of TRPC6 inhibitors, second screen; shares compounds with TRPC6 inhibitor; parental HEK293 membrane potential dye fluorescence; maximal acetylcholine challenge after compound addition; signal change vs control, % at 10 µM; 920 compounds, 31% hits;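 active means membrane potential signal moving either way by over 3 SD of the maximum-effect control, in both duplicate plates, meaning non-specific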
HEK293 MPD ctr-1 – checks TRPC6 inhibitor effects in parental HEK293 cells; shares compounds with TRPC6 inhibitor; parental HEK293 membrane potential dye fluorescence; membrane potential signal change, % at 10 µM; 920 compounds, 60% hits;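 active means membrane potential signal shifting up or down by more than 3 SD of buffer-only wells, on both duplicate plates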
HEK293 MPD ctr-2 – counter-screen for TRPC6 modulators: effect in parental HEK293 cells; shares compounds with TRPC6 inhibitor; 2,400 compounds, 51% hits; membrane potential dye fluorescence; membrane potential signal change, % at 10 µM;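 active means membrane potential signal moves up or down beyond 5 SD from buffer-only wells, on both duplicate plates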
HEK293 MPD ctr 2-2 – second counter-screen for TRPC6 modulators: effect in parental HEK293 cells; shares compounds with TRPC6 inhibitor; membrane potential dye fluorescence; after compound, maximal acetylcholine stimulation; inhibition, % at 10 µM; 2,400 compounds, 14% hits; AID 488926;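 active means membrane potential signal drops by more than 5 SD from the mean control signal, in both duplicate plates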
TRPC4 ctr mod – selectivity of TRPC6 modulators against mouse TRPC4; shares compounds with TRPC6 inhibitor; HEK293 TRPC4/mu-opioid, membrane potential fluorescence; percent change from control (negative = decrease, positive = increase), % at 10 µM; 2,400 compounds, 69% hits; AID 488927;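 active means membrane potential signal moved up or down beyond 5 SD of buffer control wells, in both duplicate plates, actives on both sides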
TRPC4/MOR inh 2 – second selectivity test of TRPC6 modulators against mouse TRPC4; shares compounds with TRPC6 inhibitor; HEK293 TRPC4/mu-opioid, membrane potential dye fluorescence; stimulated with maximal-effect DAMGO; inhibition, % at 10 µM; 2,400 compounds, 55% hits;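 active means drop in membrane potential signal beyond 5 SD of the control wells in both duplicate plates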;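 further: TRPC4 counter screen for TRPC6 hits run under conditions tuned for TRPC6 not TRPC4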
TRPC6 block conf – confirmation of mouse TRPC6 inhibitors. shares compounds with TRPC6 inhibitor. HEK293-TRPC6, membrane potential dye, ACh-evoked depolarization. inhibition, % at 10 µM. 3,300 compounds, 43% hits;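 active means fluorescence ratio falls more than 5 SD below the full-stimulation control mean, in both duplicate runs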;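 further: integrated fluorescence ratio of peak minus minimum over baseline after agonist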
TRPC6 act conf – mouse TRPC6 activator confirmation; shares compounds with TRPC6 inhibitor; HEK293-TRPC6 membrane potential dye fluorescence, FDSS; activation, % at 10 µM; 2,800 compounds, 11% hits; AID 488961;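 active means ratio signal rise beyond 5 SD above unstimulated control wells' mean, seen in both duplicate runs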
Each line names hits and unclear results; the compound was inactive in the other large screens (follow-up assays come after a bar, where shown). Rows were chosen to be rich in hits. Some 2.3% of all compounds tested hit in one or more screens of this group.

Cn1c(=O)c2sccc2n2c(CCCC(=O)NCCc3ccc(S(N)(=O)=O)cc3)nnc12	none
Cc1ccn2cc(-c3ccc(O)c(O)c3)nc2c1	TRPC6 inhibitor -5.3 | HEK293 MPD ctr-2 -120% | HEK293 MPD ctr 2-2 inactive | TRPC4 ctr mod -23% | TRPC4/MOR inh 2 inactive | TRPC6 block conf inactive | TRPC6 act conf inactive
CCN(CC)S(=O)(=O)c1cccc(C(=O)Nc2cccc(C)c2)c1	TRPC6 inhibitor -5.11 | HEK293 MPD ctr-2 inactive | HEK293 MPD ctr 2-2 inactive | TRPC4 ctr mod 8.0% | TRPC4/MOR inh 2 inactive | TRPC6 block conf inactive | TRPC6 act conf inactive
O=C1CCC([N+](=O)[O-])C(c2ccccc2Cl)N1 (stereo unspecified)	none
Cc1ccc(CS(=O)Cc2ccc(C(=O)NCc3ccc4c(c3)OCO4)o2)cc1 (stereo unspecified)	none
Cc1ccc(C)c(OCCCCN2CCNCC2)c1C	TRPC6 inhibitor -5.62, TRPC4 PAM 15 | HEK293 MPD ctr-2 inactive | HEK293 MPD ctr 2-2 inactive | TRPC4 ctr mod inactive | TRPC4/MOR inh 2 49.5% | TRPC6 block conf 53.0%
COc1ccccc1N1CCN(C(=O)c2cc(-c3ccc(C)cc3)on2)CC1	none
COc1ccc(-c2nn(-c3ccccc3)cc2CNC(C)Cn2cncn2)c(F)c1 (stereo unspecified)	none
CCOC(=O)c1c(NCCN(C)C)c2ccccc2[nH]c1=O	none
CC(C)c1c(C(=O)N/N=C/c2ccncc2)nnn1-c1nonc1N	none
NC(N)=N/N=C/c1ccc(Cl)c(Cl)c1	none
CC(=O)C(C)Sc1nnc(-c2ccccc2F)n1C1CC1 (stereo unspecified)	none
O=C(CC1C(=O)NCCN1Cc1c(F)cccc1Cl)NCCc1ccccn1 (stereo unspecified)	none
Cc1ccc(C)c(NC(=O)CCN2CCN(CCO)CC2)c1	none
Oc1ccccc1N=Nc1ccccc1O	none
CN(C)CCCN(C(=O)c1cccs1)c1nc2cc3c(cc2s1)OCO3	TRPC4 block -8, TRPC6 inhibitor -9.7 | HEK293 MPD ctr-2 inactive | HEK293 MPD ctr 2-2 inactive | TRPC4 ctr mod -19% | TRPC4/MOR inh 2 64% | TRPC6 block conf 42% | TRPC6 act conf inactive
CCOC(=O)c1ccc(/C=C2/C=C(c3ccccc3)N(c3ccc(Cl)c(C(=O)O)c3)C2=O)cc1	TRPC6 activator 36, TRPC4 act 72 | HEK293 MPD ctr-2 active | HEK293 MPD ctr 2-2 inactive | TRPC4 ctr mod 377.0% | TRPC4/MOR inh 2 inactive | TRPC6 block conf inactive | TRPC6 act conf 686.0%
CCCn1ncc(CN2CCCC(C(=O)c3cccc(OC(C)C)c3)C2)c1C (stereo unspecified)	TRPC6 inhibitor -5.34 | HEK293 MPD ctr-2 118.5% | HEK293 MPD ctr 2-2 inactive | TRPC4 ctr mod 24.0% | TRPC4/MOR inh 2 40.5% | TRPC6 block conf 50.5%
CN1CCN(c2nc(N3CCN(CCO)CC3)nc3ccccc23)CC1	TRPC6 inhibitor -7.1 | HEK293 MPD ctr-2 -453% | HEK293 MPD ctr 2-2 84% | TRPC4 ctr mod -72% | TRPC4/MOR inh 2 72% | TRPC6 block conf 80% | TRPC6 act conf inactive
CCOC(=O)c1cnc2c(CC)cccc2c1NCCCN1CCOCC1	none
Cc1ccc(C(=O)N/C(=C\c2cn(C)c3ccccc23)C(=O)OCCN(C)C)cc1	TRPC6 inhibitor -7.5 | TRPC4 spec 2 57% | TRPC4 spec -15% | HEK293 MPD ctr 2-1 inactive | HEK293 MPD ctr-1 -280% | TRPC6 block conf inactive | TRPC6 act conf inactive
COc1ccc(-c2csc(N(CCCN(C)C)C(=O)c3cc(OC)c(OC)c(OC)c3)n2)cc1	TRPC6 inhibitor -5.68 | HEK293 MPD ctr-2 inactive | HEK293 MPD ctr 2-2 inactive | TRPC4 ctr mod inactive | TRPC4/MOR inh 2 66.5% | TRPC6 block conf inactive | TRPC6 act conf inactive
O=C(C[n+]1ccc(Cc2ccccc2)cc1)Nc1ccc([N+](=O)[O-])cc1Cl	TRPC6 inhibitor -7.6 | TRPC4 spec 2 inactive | TRPC4 spec -27% | HEK293 MPD ctr 2-1 inactive | HEK293 MPD ctr-1 -334% | TRPC6 block conf inactive | TRPC6 act conf inactive
Cc1ccc(C)c(C(=O)c2c(C)nc3sccn23)c1	TRPC6 inhibitor -6.1 | HEK293 MPD ctr-2 inactive | HEK293 MPD ctr 2-2 inactive | TRPC4 ctr mod 10% | TRPC4/MOR inh 2 inactive | TRPC6 block conf inactive | TRPC6 act conf inactive
O=C(O)CN(c1ccccn1)S(=O)(=O)c1ccccc1	none
COc1ccc(C)cc1Nc1nc(N)c2ccccc2n1	TRPC6 inhibitor -10 | HEK293 MPD ctr-2 -221% | HEK293 MPD ctr 2-2 112% | TRPC4 ctr mod -52% | TRPC4/MOR inh 2 91% | TRPC6 block conf 100% | TRPC6 act conf inactive
Oc1ccc(-c2[nH]ncc2-c2ccc(Br)cc2)c(O)c1	TRPC6 inhibitor -5.3 | HEK293 MPD ctr-2 -72% | HEK293 MPD ctr 2-2 inactive | TRPC4 ctr mod -16% | TRPC4/MOR inh 2 68% | TRPC6 block conf 50% | TRPC6 act conf inactive
CN1CCCC(OC(=O)c2ccccc2F)C1 (stereo unspecified)	none
COc1ccc(OC)c(CN2CCC(CO)(CCOc3ccccc3)CC2)c1	none
Cc1c(C)n(CCCN(C)C)c2ncnc(Nc3ccc(F)cc3)c12	TRPC6 inhibitor -6.32 | HEK293 MPD ctr-2 -144.0% | HEK293 MPD ctr 2-2 inactive | TRPC4 ctr mod -30.0% | TRPC4/MOR inh 2 37.5% | TRPC6 block conf 40.0% | TRPC6 act conf inactive
COc1ccc(-c2cc(C(F)(F)F)c3c(N)c(C(=O)NCCSC)sc3n2)cc1	none
